According to ChEMBL document CHEMBL4002602, “Design, Synthesis of Novel, Potent, Selective, Orally Bioavailable Adenosine A2A Receptor Antagonists and Their Biological Evaluation” (J Med Chem, 2017):

Tests used:
[1] = Elimination half-life in Wistar rat at 3 mg/kg, iv by LC/MS/MS analysis; assay type: ADME, organism-based; conditions: in vivo, read-out: beta t1/2 (converted)
Method in brief: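 Male Wistar rats (230 ± 15 g), fasted overnight, given 3 mg/kg IV via tail vein as a solution (0.6 mg/mL, 5 mL/kg) in NMP-based vehicles with acetate buffer pH 4.2. Serial plasma sampling (K2EDTA) from 0.008 to 24 h. Acetonitrile precipitation, then LC/MS/MS. Non-compartmental analysis per animal; mean of n=4.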

hERG (KCNH2) = hERG (KCNH2) (Homo sapiens, UniProt Q12809); assay: Inhibition of [3H]-astemizole binding to human ERG at 30 uM after 2 hrs by liquid scintillation counting method relative to control; conditions: probe [3H]-astemizole
hERG (KCNH2), sequence (Q12809 whole entry): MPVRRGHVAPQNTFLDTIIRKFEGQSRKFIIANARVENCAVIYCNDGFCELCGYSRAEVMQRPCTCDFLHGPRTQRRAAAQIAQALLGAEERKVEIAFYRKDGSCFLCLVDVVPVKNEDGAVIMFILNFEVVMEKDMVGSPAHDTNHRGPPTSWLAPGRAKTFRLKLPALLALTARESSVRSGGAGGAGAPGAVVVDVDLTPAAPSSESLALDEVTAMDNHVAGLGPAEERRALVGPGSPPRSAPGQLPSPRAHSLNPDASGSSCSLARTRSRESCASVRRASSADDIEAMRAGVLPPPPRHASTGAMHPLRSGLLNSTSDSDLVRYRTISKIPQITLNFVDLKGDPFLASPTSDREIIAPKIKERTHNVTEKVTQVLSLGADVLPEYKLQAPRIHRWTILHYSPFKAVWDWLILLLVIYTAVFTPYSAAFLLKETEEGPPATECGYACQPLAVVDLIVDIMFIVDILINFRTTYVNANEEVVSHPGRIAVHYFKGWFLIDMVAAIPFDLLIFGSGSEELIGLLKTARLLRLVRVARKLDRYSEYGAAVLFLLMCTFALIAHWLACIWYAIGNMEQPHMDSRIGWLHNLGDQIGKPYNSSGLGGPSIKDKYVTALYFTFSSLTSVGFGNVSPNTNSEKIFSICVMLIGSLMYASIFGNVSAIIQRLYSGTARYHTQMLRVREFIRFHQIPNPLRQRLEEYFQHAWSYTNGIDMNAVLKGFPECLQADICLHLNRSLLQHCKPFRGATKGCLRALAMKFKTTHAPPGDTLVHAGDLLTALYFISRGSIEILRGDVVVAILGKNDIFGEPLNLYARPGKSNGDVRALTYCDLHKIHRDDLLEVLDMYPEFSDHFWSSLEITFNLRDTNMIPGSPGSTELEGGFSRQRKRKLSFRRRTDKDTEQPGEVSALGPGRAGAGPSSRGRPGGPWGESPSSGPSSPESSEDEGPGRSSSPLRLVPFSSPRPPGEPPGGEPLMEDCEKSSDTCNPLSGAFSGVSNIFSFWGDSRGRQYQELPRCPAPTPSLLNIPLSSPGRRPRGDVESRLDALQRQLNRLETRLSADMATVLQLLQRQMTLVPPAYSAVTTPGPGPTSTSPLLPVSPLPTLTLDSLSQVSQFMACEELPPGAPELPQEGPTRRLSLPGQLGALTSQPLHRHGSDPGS

[2] = AUC (0 to t) in Wistar rat at 10 mg/kg administered via oral gavage by LC/MS/MS analysis; assay type: ADME, organism-based; conditions: in vivo
Method in brief: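 Male Wistar rats (230 ± 15 g), fasted overnight with water available, given a single oral suspension in 1% Tween 80 and 0.5% NaCMC (1 mg/mL, 10 mL/kg). Serial blood sampling (n=3/time point) at 0.25–24 h into K2EDTA. Plasma proteins precipitated with acetonitrile, then LC/MS/MS. AUC0-t by non-compartmental analysis of individual animals.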

Adenosine receptor A2a [3] = molecular target: T1, Adenosine receptor A2a (Homo sapiens, UniProt P29274); assay: Displacement of [3H]ZM241385 from human adenosine A2A receptor expressed in HEK293 cell membranes measured after 90 mins
T1 sequence (P29274 whole entry): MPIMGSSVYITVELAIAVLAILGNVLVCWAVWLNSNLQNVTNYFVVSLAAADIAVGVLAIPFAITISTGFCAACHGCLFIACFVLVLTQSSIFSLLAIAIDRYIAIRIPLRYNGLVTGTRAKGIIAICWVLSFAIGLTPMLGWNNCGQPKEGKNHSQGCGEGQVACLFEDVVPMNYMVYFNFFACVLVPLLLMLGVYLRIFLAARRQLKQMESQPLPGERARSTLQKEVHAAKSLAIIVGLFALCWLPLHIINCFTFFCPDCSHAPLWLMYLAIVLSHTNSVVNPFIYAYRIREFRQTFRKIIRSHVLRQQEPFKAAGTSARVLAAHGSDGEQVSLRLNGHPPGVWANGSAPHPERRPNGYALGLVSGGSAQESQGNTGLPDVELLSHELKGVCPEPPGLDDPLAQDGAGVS
Method in brief: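 Competition binding on membranes from HEK-293 cells overexpressing human A1, A2A, A2B or A3, washed with ADA. Radioligands: [3H]-DPCPX 1 nM (A1), [3H]ZM241385 1 nM (A2A), [3H]-MRS-1754 1.6 nM (A2B), [3H]-HEMADO 2 nM (A3). Buffer was 50 mM Tris with EDTA and ADA; MgCl2 10 mM for A2A/A3; A2B at pH 6.5 with 5 mM MgCl2. Incubation 90 min at room temperature, then filtration. Nonspecific binding defined by NECA 100 μM. Ki values: mean of two experiments, triplicate points.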

[4] = Cmax in Wistar rat at 10 mg/kg administered via oral gavage by LC/MS/MS analysis; assay type: ADME, organism-based; design: dose 10 mg/kg, route oral; conditions: in vivo
Method in brief: (§1)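 Fasted male Wistar rats given 10 mg/kg PO as a suspension in 1% Tween 80, 0.5% w/v NaCMC. Serial plasma sampling (K2EDTA) at 0.25–24 h, acetonitrile precipitation, LC/MS/MS. Non-compartmental analysis per animal; bioavailability calculated against the 3 mg/kg IV group; mean of n=4.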

[5] = Tmax in Wistar rat at 10 mg/kg administered via oral gavage by LC/MS/MS analysis; assay type: ADME, organism-based; conditions: in vivo; method in brief: as §1
Adenosine receptor A2a [6] = molecular target: T1, Adenosine receptor A2a; assay: Antagonist activity at human adenosine A2A receptor expressed in HEK293 cell membranes assessed as decrease in CGS-21680-induced cAMP level pretreated for 15 mins followed by agonist addition for 30 mins
Cytochrome P450 2C19 = Cytochrome P450 2C19 (Homo sapiens, UniProt P33261); assay: Inhibition of CYP2C19 in human liver microsomes at 5 to 25 uM using (S)mephenytoin as substrate preincubated for 5 mins with substrate followed by NADPH addition measured after 40 mins by LC-MS/MS analysis; assay type: ADME; conditions: microsomes, 40 min, 25 µM
Cytochrome P450 2C19, sequence (P33261 whole entry): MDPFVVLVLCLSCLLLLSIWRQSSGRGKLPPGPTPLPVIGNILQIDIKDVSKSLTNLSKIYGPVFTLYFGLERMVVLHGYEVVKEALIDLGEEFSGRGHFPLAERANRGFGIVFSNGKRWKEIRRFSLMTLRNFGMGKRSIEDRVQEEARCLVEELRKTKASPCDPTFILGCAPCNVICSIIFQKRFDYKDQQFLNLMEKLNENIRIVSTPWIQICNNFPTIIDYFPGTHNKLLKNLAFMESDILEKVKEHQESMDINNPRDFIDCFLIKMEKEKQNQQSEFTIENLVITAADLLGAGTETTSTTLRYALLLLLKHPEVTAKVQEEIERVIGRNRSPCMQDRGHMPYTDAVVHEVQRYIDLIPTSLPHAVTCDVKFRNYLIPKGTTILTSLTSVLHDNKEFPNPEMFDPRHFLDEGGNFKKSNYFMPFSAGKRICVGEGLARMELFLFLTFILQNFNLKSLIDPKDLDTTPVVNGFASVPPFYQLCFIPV

Cytochrome P450 2D6 = Cytochrome P450 2D6 (Homo sapiens, UniProt P10635); assay: Inhibition of CYP2D6 in human liver microsomes at 5 to 25 uM using dextromethorphan as substrate preincubated for 5 mins with substrate followed by NADPH addition measured after 10 mins by LC-MS/MS analysis; assay type: ADME; conditions: microsomes, 10 min, 25 µM
Cytochrome P450 2D6, sequence (P10635 whole entry): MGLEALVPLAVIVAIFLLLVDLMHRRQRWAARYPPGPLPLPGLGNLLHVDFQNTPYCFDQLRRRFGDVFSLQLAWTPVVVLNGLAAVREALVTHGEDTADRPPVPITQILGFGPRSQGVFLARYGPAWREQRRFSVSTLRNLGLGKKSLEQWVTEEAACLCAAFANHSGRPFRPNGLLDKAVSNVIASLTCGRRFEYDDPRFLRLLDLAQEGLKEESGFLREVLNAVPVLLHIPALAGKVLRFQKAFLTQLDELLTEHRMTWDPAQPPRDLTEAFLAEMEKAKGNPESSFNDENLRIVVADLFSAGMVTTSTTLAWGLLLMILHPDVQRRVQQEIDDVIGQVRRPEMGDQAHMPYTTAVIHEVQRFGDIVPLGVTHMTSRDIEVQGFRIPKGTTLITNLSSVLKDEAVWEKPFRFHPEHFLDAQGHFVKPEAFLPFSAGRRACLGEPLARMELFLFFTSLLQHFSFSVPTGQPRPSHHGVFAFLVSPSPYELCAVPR

Adenosine receptor A3 = molecular target: T2, Adenosine receptor A3 (Homo sapiens, UniProt P0DMS8); assay: Displacement of [3H]-HEMADO from human adenosine A3 receptor expressed in HEK293 cell membranes measured after 90 mins
T2 sequence (P0DMS8 whole entry): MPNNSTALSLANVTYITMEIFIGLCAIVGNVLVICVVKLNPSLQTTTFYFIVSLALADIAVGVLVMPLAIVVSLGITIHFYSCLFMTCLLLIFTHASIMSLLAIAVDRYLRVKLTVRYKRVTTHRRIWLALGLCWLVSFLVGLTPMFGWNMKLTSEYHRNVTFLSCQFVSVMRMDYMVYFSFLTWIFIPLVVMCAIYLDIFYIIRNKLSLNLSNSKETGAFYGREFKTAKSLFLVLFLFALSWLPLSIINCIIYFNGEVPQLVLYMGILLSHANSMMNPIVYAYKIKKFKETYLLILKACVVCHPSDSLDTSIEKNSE

Cytochrome P450 2C9 = Cytochrome P450 2C9 (Homo sapiens, UniProt P11712); assay: Inhibition of CYP2C9 in human liver microsomes at 5 to 25 uM using diclofenac as substrate preincubated for 5 mins with substrate followed by NADPH addition measured after 10 mins by LC-MS/MS analysis; assay type: ADME; conditions: microsomes, 10 min, 25 µM
Cytochrome P450 2C9, sequence (P11712 whole entry): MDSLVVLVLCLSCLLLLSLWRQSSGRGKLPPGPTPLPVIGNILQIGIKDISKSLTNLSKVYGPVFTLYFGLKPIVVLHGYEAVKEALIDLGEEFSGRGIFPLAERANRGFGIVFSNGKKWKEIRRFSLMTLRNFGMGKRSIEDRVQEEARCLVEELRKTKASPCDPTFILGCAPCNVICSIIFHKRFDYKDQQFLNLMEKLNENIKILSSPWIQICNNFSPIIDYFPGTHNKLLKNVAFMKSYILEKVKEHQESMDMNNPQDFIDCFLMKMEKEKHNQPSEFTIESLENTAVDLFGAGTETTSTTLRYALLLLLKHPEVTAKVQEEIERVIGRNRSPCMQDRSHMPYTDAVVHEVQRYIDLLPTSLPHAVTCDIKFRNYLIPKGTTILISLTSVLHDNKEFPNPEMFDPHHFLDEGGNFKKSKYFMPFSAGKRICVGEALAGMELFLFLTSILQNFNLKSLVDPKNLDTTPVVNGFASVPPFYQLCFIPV

Cytochrome P450 1A2 = molecular target: T3, Cytochrome P450 1A2 (Homo sapiens, UniProt P05177); assay: Inhibition of CYP1A2 in human liver microsomes at 5 to 25 uM using phenacetin as substrate preincubated for 5 mins with substrate followed by NADPH addition measured after 10 mins by LC-MS/MS analysis; assay type: ADME; conditions: microsomes, 10 min, 25 µM
T3 sequence (P05177 whole entry): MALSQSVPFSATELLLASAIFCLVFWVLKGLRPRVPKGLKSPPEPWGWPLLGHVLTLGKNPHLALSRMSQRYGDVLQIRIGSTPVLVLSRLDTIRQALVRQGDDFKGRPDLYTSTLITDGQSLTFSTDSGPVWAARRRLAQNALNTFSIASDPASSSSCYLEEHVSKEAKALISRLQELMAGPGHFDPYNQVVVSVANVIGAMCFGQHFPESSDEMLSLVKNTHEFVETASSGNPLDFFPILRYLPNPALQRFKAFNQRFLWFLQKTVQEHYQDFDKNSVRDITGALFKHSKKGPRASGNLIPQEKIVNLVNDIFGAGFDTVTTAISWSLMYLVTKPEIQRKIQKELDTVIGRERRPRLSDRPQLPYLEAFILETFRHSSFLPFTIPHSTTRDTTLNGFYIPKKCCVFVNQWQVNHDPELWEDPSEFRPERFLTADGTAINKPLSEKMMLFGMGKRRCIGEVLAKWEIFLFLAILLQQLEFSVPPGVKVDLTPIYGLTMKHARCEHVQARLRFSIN

SMILES	half-life [1] [h]	AUC(0-t) [2] [µM·h]	Ki (Adenosine receptor A2a [3]) [nM]	Cmax [4] [nM]	Tmax [5] [h]	Ki (Adenosine receptor A2a [6]) [nM]	inhibition (INH) (Cytochrome P450 2C19)	inhibition (INH) (Cytochrome P450 2D6)	Ki (Adenosine receptor A3) [nM]	inhibition (INH) (Cytochrome P450 2C9)	inhibition (INH) (Cytochrome P450 1A2)	inhibition at 2 h, 30 µM (hERG (KCNH2)) [%]
COc1cnc(N2CCOCC2)c2sc(NC(=O)C(C)(C)Oc3ccc(F)cc3)nc12	5.4	12	3.4	1100	2.75	6.5	Not Active	Not Active	400	Not Active	Not Active	< 10
COc1ccc(N2CCOCC2)c2sc(NC(=O)C(C)(C)Oc3ccc(F)c(F)c3)nc12	5.5	6.2	6.4	1330	0.5	2.4	Not Active	Not Active	500	Not Active	Not Active	

The remaining molecules from weak to strong by Ki (Adenosine receptor A2a [3]), led by results:

half-life [1] [h]	AUC(0-t) [2] [µM·h]	Ki (Adenosine receptor A2a [3]) [nM]	Cmax [4] [nM]	Tmax [5] [h]	Ki (Adenosine receptor A2a [6]) [nM]	inhibition (INH) (Cytochrome P450 2C19)	inhibition (INH) (Cytochrome P450 2D6)	Ki (Adenosine receptor A3) [nM]	inhibition (INH) (Cytochrome P450 2C9)	inhibition (INH) (Cytochrome P450 1A2)	SMILES	inhibition at 2 h, 30 µM (hERG (KCNH2)) [%]
6.3	1.5	13	190	0.5	4.2	Not Active	Not Active	5000	Not Active	Not Active	COc1ccc(N2CCOCC2)c2sc(NC(=O)C(C)(C)Oc3ccc(F)cc3)nc12	
0.6	7.8	8.6	5400	0.5	0.25						COc1ccc(N2CCOCC2)c2sc(NC(=O)C3(C)CCC(C)(O)CC3)nc12 (stereo not drawn)	26
2.4	5.5	2.1	2020	0.63	0.2						CCN(CC)C1CCC(C)(C(=O)Nc2nc3c(OC)ccc(N4CCOCC4)c3s2)CC1 (stereo not drawn)	18
